The target in data set [1] is T1, Amine oxidase [flavin-containing] B (Homo sapiens, UniProt P27338).
T1 sequence (P27338 whole entry): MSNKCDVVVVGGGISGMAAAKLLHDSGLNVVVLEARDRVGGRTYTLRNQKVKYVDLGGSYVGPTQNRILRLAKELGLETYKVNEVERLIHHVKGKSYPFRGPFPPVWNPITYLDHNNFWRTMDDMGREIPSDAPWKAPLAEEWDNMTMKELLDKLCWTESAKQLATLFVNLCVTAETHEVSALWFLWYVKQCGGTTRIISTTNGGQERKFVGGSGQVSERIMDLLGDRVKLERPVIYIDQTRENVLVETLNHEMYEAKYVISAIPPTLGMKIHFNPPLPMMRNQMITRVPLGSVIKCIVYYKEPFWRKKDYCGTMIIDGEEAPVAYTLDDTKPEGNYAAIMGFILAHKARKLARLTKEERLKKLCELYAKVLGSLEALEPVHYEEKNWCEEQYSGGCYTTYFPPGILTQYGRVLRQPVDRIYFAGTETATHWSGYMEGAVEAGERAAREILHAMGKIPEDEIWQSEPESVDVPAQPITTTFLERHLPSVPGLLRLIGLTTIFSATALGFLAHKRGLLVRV
Nature of the data set: Inhibition of human recombinant MAOB expressed in insect cells by fluorescence assay. It is filed as cell-based.

For another data set, the species on record is Homo sapiens. Nature of the data set: Selectivity ratio of Ki for human recombinant MAOA to Ki for human recombinant MAOB. An outline of the steps: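 Ki values were obtained from duplicate kynuramine-oxidation IC50 data for insect-cell recombinant human MAO-A and MAO-B by the Cheng–Prusoff equation. […] The ratio is Ki(MAO-A)/Ki(MAO-B).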
Data set [2] addresses T2, Amine oxidase [flavin-containing] A (Homo sapiens, UniProt P21397).
T2 sequence (P21397 whole entry): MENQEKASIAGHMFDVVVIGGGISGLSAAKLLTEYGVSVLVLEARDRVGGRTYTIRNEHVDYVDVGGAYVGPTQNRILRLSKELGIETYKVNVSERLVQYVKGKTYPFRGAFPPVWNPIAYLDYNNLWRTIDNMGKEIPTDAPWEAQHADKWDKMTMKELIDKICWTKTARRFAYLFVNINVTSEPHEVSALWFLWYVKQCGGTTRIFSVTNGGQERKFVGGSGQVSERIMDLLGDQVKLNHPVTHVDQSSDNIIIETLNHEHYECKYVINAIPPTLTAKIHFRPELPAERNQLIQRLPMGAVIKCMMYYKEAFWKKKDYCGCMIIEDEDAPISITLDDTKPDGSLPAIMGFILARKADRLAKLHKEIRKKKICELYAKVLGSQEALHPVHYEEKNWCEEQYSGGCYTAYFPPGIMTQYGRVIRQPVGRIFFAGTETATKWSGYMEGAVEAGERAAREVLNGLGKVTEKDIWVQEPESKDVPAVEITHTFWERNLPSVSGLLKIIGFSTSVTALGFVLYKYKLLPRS
Nature of the data set: Inhibition of human recombinant MAOA expressed in insect cells by fluorescence assay. The method in brief: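 Insect-cell microsomal recombinant human MAO-A (0.0075 mg/mL) in 100 mM potassium phosphate, pH 7.4, made isotonic with KCl, with 45 µM kynuramine. Incubated 20 min at 37 °C and stopped with NaOH. 4-Hydroxyquinoline was read by fluorescence (ex 310/em 400 nm) against a calibration curve.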

For data set [3], the target named is T2, Amine oxidase [flavin-containing] A. Nature of the data set: Inhibition of human recombinant MAOA expressed in insect cells at 100 uM by fluorescence assay.
For data set [4], the target named is T1, Amine oxidase [flavin-containing] B. Nature of the data set: Inhibition of human recombinant MAOB expressed in insect cells at 100 uM by fluorescence assay.
The target is the same in data set [5]. Nature of the data set: Inhibition of human recombinant MAOB expressed in insect cells at 2.8 uM by fluorescence assay. The settings on record: TDE = time-dependent effect.
For data set [6], the target named is T2, Amine oxidase [flavin-containing] A. Nature of the data set: Competitive inhibition of human recombinant MAOA expressed in insect cells at 2.5 to 10 uM by Lineweaver-Burk plot analysis.
The target is the same in data set [7]. Nature of the data set: Inhibition of human recombinant MAOA expressed in insect cells at 9.76 uM by fluorescence assay. The settings on record: TDE = time-dependent effect. An outline of the steps:
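Reversibility test: recombinant human MAO-A (0.03 mg/mL) was preincubated 0, 15, 30 or 60 min at 37 °C with 9.76 µM inhibitor in isotonic pH 7.4 phosphate buffer. […] Residual rate was measured by 4-hydroxyquinoline fluorescence, in triplicate, mean ± SD.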

Data set [8] concerns the target T1, Amine oxidase [flavin-containing] B. Nature of the data set: Competitive inhibition of human recombinant MAOB expressed in insect cells at 0.125 to 0.5 uM by Lineweaver-Burk plot analysis. The method in brief:
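Recombinant human MAO-B from insect cells (0.015 mg/mL) was run with 15–90 µM kynuramine, without inhibitor and with 0.125, 0.25 or 0.5 µM inhibitor. The assay was otherwise the standard fluorescence procedure. Lineweaver–Burk plots were fitted by linear regression.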

The structures appear in SMILES notation.

By IC50 is commonly meant the concentration that inhibits the measured activity by half. By Ki is commonly meant a measure of affinity in units of concentration, obtained from inhibition or displacement. For `O=C1Nc2ccc(/C=C/c3ccccc3)cc2C1=O`, in data set [1], the IC50 was found to be 0.009 µM and the Ki was 0.004 µM. The Ratio Ki in the data set listed under Homo sapiens is 15.8. Also, in data set [2], the IC50 amounted to 0.233 µM and the Ki stood at 0.061 µM.

On to `O=C1Nc2cc(/C=C/c3ccccc3)ccc2C1=O` [(E)-6-STYRYLISATIN], for which, in data set [2], the IC50 amounted to 2.72 µM and the inhibition constant Ki amounted to 0.717 µM.

Consider `O=C1Nc2ccc(Oc3ccccc3)cc2C1=O`, for which, in data set [1], the IC50 is 1.54 µM and the Ki is 0.663 µM. The Ratio Ki in the data set filed under Homo sapiens was 3.75. In [2], the IC50 worked out at 9.44 µM and the Ki is 2.49 µM.

In the case of `Cl.Nc1ccc(CCCCc2ccccc2)cc1`, the “inhibition (INH)” value in data set [3] is on record as “Not Active”. In addition, in data set [1], the IC50 amounted to 5.55 µM and the Ki amounted to 2.39 µM.

As to `Nc1ccc(Oc2ccc(Cl)cc2)cc1`, in data set [1], the IC50 worked out at 16.8 µM and the Ki was found to be 7.24 µM. Besides, the Ratio Ki in the data set listed under Homo sapiens turned out to be 1.07. In [2], the IC50 came to 29.3 µM and the Ki is 7.72 µM.

On to `Nc1ccc(CCc2ccccc2)cc1`, for which, in data set [2], the IC50 worked out at 131 µM and the Ki was found to be 34.5 µM.

`O=C1Nc2ccc(Oc3ccc(Cl)cc3)cc2C1=O`: the IC50 in data set [1] came to 0.066 µM; in [2] it was 12.2 µM. The inhibitory constant (Ki) in data set [1] came to 0.028 µM; in data set [2], 3.21 µM. Besides, the Ratio Ki in the data set listed under Homo sapiens came out at 113.

For the compound `Nc1cccc(OCc2ccccc2)c1` [3-(BENZYLOXY)ANILINE], in data set [1], the IC50 was 23.4 µM and the Ki is 10.1 µM. For the same compound, in the data set filed under Homo sapiens, the Ratio Ki was 12.2. For the same compound, in [2], the IC50 came out at 466 µM and the Ki was 123 µM.

`Nc1ccc(OCc2ccccc2)cc1` [4-BENZYLOXYANILINE]: in data set [1], the IC50 turned out to be 12.8 µM and the Ki worked out at 5.51 µM. For the same compound, the Ratio Ki in the data set filed under Homo sapiens turned out to be 9.13. In [2], the IC50 turned out to be 191 µM and the Ki was 50.3 µM.

For the compound `O=C1Nc2ccc(-c3ccccc3)cc2C1=O`, in [1], the IC50 stood at 1.19 µM and the Ki worked out at 0.513 µM. In addition, the Ratio Ki in the data set listed under Homo sapiens came to 0.289. Moreover, in data set [2], the half-inhibitory concentration (IC50) amounted to 0.562 µM and the Ki was found to be 0.148 µM.

With `Nc1ccc(Oc2ccccc2)cc1` [4-PHENOXYANILINE], the IC50 amounted to 303 µM in [1] and 91.4 µM in [2]. In addition, the figures for the Ki in [1] and in data set [2] were 131 µM and 24.1 µM, respectively. Moreover, in the data set filed under Homo sapiens, the Ratio Ki was found to be 0.185.

Consider `Nc1cccc(-c2ccccc2)c1`, for which the “inhibition (INH)” value in [4] is listed as “Not Active”. Moreover, in [2], the IC50 worked out at 68.6 µM and the Ki was 18.1 µM.

On to `O=C1Nc2ccc(CCc3ccccc3)cc2C1=O`, for which the “inhibition (INH)” value in data set [5] was “tde”; in data set [6], “Active”; in data set [7] it was “tde”; in data set [8], “Active”. The results for the IC50 in data set [1] and in [2] were 1.4 µM and 4.88 µM, respectively. The values for the Ki in data set [1] and in data set [2] were 0.603 µM and 1.29 µM, respectively. Moreover, the Ratio Ki in the data set listed under Homo sapiens was determined as 2.13.

Consider `O=C1Nc2cc(CCc3ccccc3)ccc2C1=O`, for which, in [1], the IC50 came out at 9.93 µM and the Ki worked out at 4.28 µM. Besides, the Ratio Ki in the data set listed under Homo sapiens came to 0.427. For the same compound, in [2], the IC50 amounted to 6.93 µM and the Ki came out at 1.83 µM.

Turning to `Nc1cccc(CCc2ccccc2)c1`, in data set [2], the 50% inhibitory concentration (IC50) stood at 355 µM and the Ki came out at 93.5 µM.

With `O=C1Nc2ccc(OCc3ccccc3)cc2C1=O`, in [1], the IC50 is 0.103 µM and the Ki was 0.044 µM. For the same compound, the Ratio Ki in the data set listed under Homo sapiens amounted to 27.4. Further, in [2], the IC50 worked out at 4.62 µM and the Ki came to 1.22 µM.

As to `Nc1cccc(Oc2ccccc2)c1` [3-PHENOXYANILINE], the “inhibition (INH)” value in data set [3] was “Not Active”.

Turning to `Nc1ccc(/C=C/c2ccccc2)cc1` [(E)-4-STYRYLANILINE], in [1], the IC50 worked out at 6.34 µM and the Ki was determined as 2.73 µM. Besides, the Ratio Ki in the data set filed under Homo sapiens turned out to be 2.44. For the same compound, in [2], the IC50 stood at 25.3 µM and the Ki is 6.67 µM.

As for `O=C1Nc2cc(OCc3ccccc3)ccc2C1=O`, in [1], the IC50 turned out to be 0.138 µM and the Ki is 0.059 µM. Further, in the data set filed under Homo sapiens, the Ratio Ki is 321. In addition, in [2], the IC50 was found to be 72.4 µM and the Ki turned out to be 19.1 µM.

Take `O=C1Nc2cc(Oc3ccccc3)ccc2C1=O`: in [1], the IC50 was found to be 9.91 µM and the Ki was found to be 4.27 µM. Besides, in the data set listed under Homo sapiens, the Ratio Ki amounted to 3.84. In data set [2], the IC50 is 62.2 µM and the Ki came to 16.4 µM.

In the case of `O=C1Nc2cc(-c3ccccc3)ccc2C1=O`, in [1], the half-inhibitory concentration (IC50) was 8.52 µM and the Ki was 3.67 µM. The Ratio Ki in the data set listed under Homo sapiens was determined as 0.333. Besides, in data set [2], the IC50 is 4.64 µM and the Ki worked out at 1.22 µM.

On to `Nc1ccc(-c2ccccc2)cc1` [BIPHENYL-4-AMINE], for which the “inhibition (INH)” value in data set [3] and in [4] was “Not Active” in each case.

Regarding `O=C1Nc2ccc(CCCCc3ccccc3)cc2C1=O`, in data set [1], the IC50 was 0.00066 µM and the Ki stood at 0.00028 µM. Besides, the Ratio Ki in the data set listed under Homo sapiens is 2030. For the same compound, in [2], the IC50 stood at 2.19 µM and the Ki worked out at 0.577 µM.

Turning to `Nc1cccc(/C=C/c2ccccc2)c1`, in data set [1], the IC50 is 5.74 µM and the Ki was 2.47 µM. Besides, in the data set listed under Homo sapiens, the Ratio Ki worked out at 3.24. Further, in [2], the IC50 worked out at 30.4 µM and the Ki was 8.01 µM.
